Data as given in ChEMBL document CHEMBL3992563, “Piperazines as nootropic agents: New derivatives of the potent cognition-enhancer DM235 carrying hydrophilic substituents” (Bioorg Med Chem, 2017).

Columns and labels:
Mus musculus [1] = assay: Cognition enhancing effect in sc dosed CD-1 albino mouse assessed as reversal of scopolamine-induced amnesia by measuring difference between training session and retention session time at MED treated 20 mins prior to training session followed by scopolamine challenge immediately after training session by passive avoidance test; type: functional
Method in brief: (§1)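 Mouse passive-avoidance test using a modified Jarvik–Kopp protocol. Drug in saline with 10% DMSO, given s.c. 20 min before training in a 1:10 dilution series up to 10 mg/kg. Scopolamine 1.5 mg/kg i.p. given right after the punishment/training session. Saline controls got an extra saline injection. Each value is the mean of 12–14 mice; the read-out is minimal effective dose.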

Mus musculus [2] = assay: Potency index, ratio of piracetam MED to compound MED for cognition enhancing effect in sc dosed CD-1 albino mouse; type: functional
Mus musculus [3] = assay: Toxicity in sc dosed CD-1 albino mouse assessed as effect on motor co-ordination at cognition enhancing MED by rota rod test; type: organism-based; conditions: in vivo
Mus musculus [4] = assay: Cognition enhancing effect in sc dosed CD-1 albino mouse assessed as reversal of scopolamine-induced amnesia treated 20 mins prior to training session followed by scopolamine challenge immediately after training session by passive avoidance test; type: functional; conditions: CD-1, sc, read-out: MED; method in brief: as §1
[5] = Half life in PBS at 1 uM by LC-MS/MS analysis; type: physicochemical
Method in brief: (§2)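 Analyte at 1 µM final in PBS or in plasma from male Sprague-Dawley rats (plasma stored at −80 °C), incubated at 37 °C. Sampled in triplicate at 0, 30, 60 and 120 min, then internal standard added. Quantified by ESI-positive LC-MS/MS in MRM mode (C18 column, formic acid/acetonitrile gradient) against calibration from 0–1.00 µM. Enalapril checked plasma hydrolytic activity; t1/2 extrapolated from concentration-time curves.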

Mus musculus [6] = assay: Toxicity in sc dosed CD-1 albino mouse assessed as gross behavior abnormality at cognition enhancing MED; type: organism-based; conditions: in vivo
Mus musculus [7] = assay: Toxicity in sc dosed CD-1 albino mouse assessed as effect on spontaneous motility at cognition enhancing MED by hole-board test; type: organism-based; conditions: in vivo
[8] = Half life in Sprague-Dawley rat plasma at 1 uM by LC-MS/MS analysis; type: ADME, cell-free; method in brief: as §2
[9] = Stability in Sprague-Dawley rat plasma assessed as parent compound remaining at 1 uM after 60 mins by LC-MS/MS analysis; type: ADME, cell-free; conditions: read-out: Stability; method in brief: as §2
Plasma [10] = assay: Drug metabolism in Sprague-Dawley rat plasma assessed as 1-(4-Benzoyl-3-(hydroxymethyl)piperazin-1-yl)propan-1-one formation at 1 uM after 60 mins by LC-MS/MS analysis; type: ADME, cell-free; conditions: 1 h; method in brief: as §2
[11] = Stability in Sprague-Dawley rat plasma assessed as parent compound remaining at 1 uM after 2 hrs by LC-MS/MS analysis; type: ADME, cell-free; conditions: read-out: Stability; method in brief: as §2
Plasma [12] = assay: Drug metabolism in Sprague-Dawley rat plasma assessed as 1-(4-(4-Fluorophenylsulfonyl)-3-(hydroxymethyl)piperazin-1-yl)ethanone formation at 1 uM after 60 mins by LC-MS/MS analysis; type: ADME, cell-free; conditions: 1 h; method in brief: as §2
Plasma [13] = assay: Drug level in Sprague-Dawley rat plasma treated with (1-Acetyl-4-(4-fluorophenylsulfonyl)piperazin-2-yl)methyl acetate at 1 uM after 60 mins by LC-MS/MS analysis; type: ADME, cell-free; conditions: 1 h; method in brief: as §2
Plasma [14] = assay: Drug level in Sprague-Dawley rat plasma treated with (1-Benzoyl-4-propionylpiperazin-2-yl)methyl acetate at 1 uM after 60 mins by LC-MS/MS analysis; type: ADME, cell-free; conditions: 1 h; method in brief: as §2
Plasma [15] = assay: Drug metabolism in Sprague-Dawley rat plasma assessed as 1-(4-Benzoyl-2-(hydroxymethyl)piperazin-1-yl)propan-1-one formation at 1 uM after 60 mins by LC-MS/MS analysis; type: ADME, cell-free; conditions: 1 h; method in brief: as §2
Mus musculus [16] = assay: Cognition enhancing effect in ip dosed mouse assessed as reversal of scopolamine-induced amnesia treated 20 mins prior to training session followed by scopolamine challenge immediately after training session by passive avoidance test; type: functional; conditions: read-out: MED
Mus musculus [17] = assay: Cognition enhancing effect in […] mouse assessed as reversal of scopolamine-induced amnesia by measuring difference between training session and retention session time at MED treated 20 mins prior to training session followed by scopolamine challenge immediately after training session by passive avoidance test

| SMILES | Time (Mus musculus [1]) [s] | Ratio (Mus musculus [2]) | Activity (Mus musculus [3]) | minimal effective dose (Mus musculus [4]) [mg/kg] | half-life at 1 µM [5] [h] | Activity (Mus musculus [6]) | Activity (Mus musculus [7]) | half-life at 1 µM [8] [h] | also measured |
| --- | --- | --- | --- | --- | --- | --- | --- | --- | --- |
| CCOC(=O)C1CN(C(=O)CC)CCN1C(=O)c1ccccc1 (stereo unspecified) | 56.6 | 3 - 300 | Non-Toxic | 1 | ≥ 4 | Non-Toxic | Non-Toxic | 0.433 | remaining at 1 h, 1 µM [9]: < 50% |
| CCOC(=O)C1CN(C(=O)c2ccccc2)CCN1C(=O)CC (stereo unspecified) | 51.1 | 3 - 300 | Non-Toxic | 1 | ≥ 4 | Non-Toxic | Non-Toxic | 0.2 | remaining at 1 h, 1 µM [9]: < 50% |
| CCC(=O)N1CCN(C(=O)c2ccccc2)[C@@H](CO)C1 | 55 | – | – | 1 | – | – | – | – | – |
| CCC(=O)N1CCN(C(=O)c2ccccc2)C(COC(C)=O)C1 (stereo unspecified) | – | – | Non-Toxic | > 10 | ≥ 4 | Non-Toxic | Non-Toxic | 1.67 | Drug metabolism (Plasma [10]): Metabolite_Detected; remaining at 2 h, 1 µM [11]: 50% |
| CC(=O)OCC1CN(C(C)=O)CCN1S(=O)(=O)c1ccc(F)cc1 (stereo unspecified) | 56.8 | 3 - 300 | Non-Toxic | 0.1 | ≥ 4 | Non-Toxic | Non-Toxic | 0.483 | remaining at 2 h, 1 µM [11]: ≤ 10%; Drug metabolism (Plasma [12]): Metabolite_Detected |
| CC(=O)N1CCN(S(=O)(=O)c2ccc(F)cc2)CC1CO (stereo unspecified) | 48 | 3 - 300 | Non-Toxic | 10 | ≥ 4 | Non-Toxic | Non-Toxic | ≥ 4 | Drug metabolism (Plasma [13]): Metabolite_Detected |
| CC(=O)OC[C@@H]1CN(C(C)=O)CCN1S(=O)(=O)c1ccc(F)cc1 | 64.5 | – | – | 1 | – | – | – | – | – |
| CCC(=O)N1CCN(C(=O)c2ccccc2)C(CO)C1 (stereo unspecified) | 52.6 | 3 - 300 | Non-Toxic | 0.1 | ≥ 4 | Non-Toxic | Non-Toxic | ≥ 4 | Drug metabolism (Plasma [14]): Metabolite_Detected |
| CCC(=O)N1CCN(C(=O)c2ccccc2)CC1COC(C)=O (stereo unspecified) | 62.2 | 3 - 300 | Non-Toxic | 1 | ≥ 4 | Non-Toxic | Non-Toxic | 2.57 | Drug metabolism (Plasma [15]): Metabolite_Detected; remaining at 2 h, 1 µM [11]: 60% |
| CCOC(=O)C1CN(C(C)=O)CCN1S(=O)(=O)c1ccc(F)cc1 (stereo unspecified) | 55.7 | 3 - 300 | Non-Toxic | 0.1 | ≥ 4 | Non-Toxic | Non-Toxic | 0.35 | remaining at 1 h, 1 µM [9]: < 50% |
| CCOC(=O)[C@H](CCc1ccccc1)N[C@@H](C)C(=O)N1CCC[C@H]1C(=O)O [ENALAPRIL] | – | – | – | – | ≥ 4 | – | – | 1.57 | – |
| NC(=O)CN1CCCC1=O [PIRACETAM] | – | – | – | – | – | – | – | – | minimal effective dose (Mus musculus [16]): 30 mg/kg; Time (Mus musculus [17]): 82.4 s |
| CC(=O)NC1CCN(S(=O)(=O)c2ccc(F)cc2)CC1 [SAPUNIFIRAM] | – | – | – | – | – | – | – | – | minimal effective dose (Mus musculus [16]): 0.01 mg/kg |
| CCC(=O)N1CCN(C(=O)c2ccccc2)CC1 [SUNIFIRAM] | – | – | – | – | ≥ 4 | – | – | ≥ 4 | minimal effective dose (Mus musculus [16]): 0.001 mg/kg |
| O=C1CCC2CN(S(=O)(=O)c3ccc(F)cc3)CCN12 (stereo unspecified) [UNIFIRAM] | – | – | – | – | – | – | – | – | minimal effective dose (Mus musculus [16]): 0.001 mg/kg |
